Source: PubChem BioAssay
aDG glyco act – activators of alpha-DG glycosylation, primary screen, uHTS, Pro5-aDG cells, AlphaScreen; alpha-DG glycosylation AlphaScreen (IIH6); 0% Pro5, 100% B10-LARGE cell signal; activation, % at 10 µM; actives 0.22% (n = 360,000); AID 624168, 2012;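 active means activation of at least 8% versus controls, or a plate z-score of at least 8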;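 further: Pro5 are CHO cells carrying HIG-tagged alpha-DG that lacks glycosylation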
MC4R antagonist – MC4R antagonists of cAMP signaling, primary screen, cell-based, TR-FRET, antagonist arm of biased-ligand search | inhibition, % at 6.5 µM | MC4R-expressing cells, MTII-stimulated cAMP, LANCE TR-FRET | Melanocortin receptor 4 (Homo sapiens), P32245 | actives 0.48% (n = 360,000);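 active means inhibition above its plate's cutoff, the mean of tested wells on that plate plus 3 SD, cut at about 29% in these data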
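material = U2OS cells stably expressing human melanocortin 4 receptor (MC4R) | also added = Melanotan II challenge | dosing = single nominal compound dose of 6.5 µM | detection = TR-FRET with Eu-cAMP and labeled anti-cAMP, 671 nm | replication = singlicate | timing = compound 30 min, challenge 1 h, detection 1 h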
NTR1 ag – agonists of human NTR1, primary screen, imaging, U2OS cells, beta-arrestin-GFP, high content. NTR1-U2OS beta-arrestin-GFP spot imaging, agonist mode. activation, % at 20 µM. actives 0.17% (n = 330,000). AID 493036, 2011;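 active means activation at or above 40% of the spot to cytoplasm intensity ratio, with at least 20 cells analyzed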
H9c2 TAG inh – inhibitors of triacylglycerol accumulation, primary screen, cell-based, uHTS, fluorescence, H9c2 | AID 651582, 2012 | H9c2 cells, Nile Red lipid (TAG) fluorescence; cells loaded with 200 µM oleic acid | inhibition, % at 12.5 µM | actives 0.66% (n = 230,000);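 active means pattern-corrected inhibition of lipid staining of at least 50% with the nuclear-stain viability signal not falling by more than 50%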
MC4R ag barr – MC4R agonists recruiting beta-arrestin, primary screen, cell-based, luminescence, agonist arm of biased-ligand search; activation, % at 8.9 µM; actives 0.98% (n = 360,000); Melanocortin receptor 4 (Homo sapiens), P32245; U2OS MC4R beta-arrestin complementation; percent of melanotan II response, DMSO zero;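 active means activation above a per-plate cutoff, the mean activation of sample wells on that plate plus 3 SD, cut at about 8% in these data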
TbMetRS inhib – T. brucei MetRS inhibitors, primary screen, biochemical, luminescence. methionyl-tRNA synthetase (Trypanosoma brucei brucei). actives 0.4% (n = 360,000). AID 624268, 2012. purified T. brucei MetRS, ATP depletion, Kinase-Glo luminescence. inhibition, % at 11.9 µM;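 active means inhibition above a per-plate cutoff of the control wells' mean inhibition plus 3 SD, cut at about 5.5% in these data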
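Material – parasite MetRS enzyme · Medium – HEPES-MgCl2-KCl buffer plus DTT, spermine, BSA, pyrophosphatase · Reagent – ATP, methionine and E. coli bulk tRNA substrates · Times – 15 min enzyme-compound preincubation, 2 h reaction, 10 min detection, 25 °C · Measured by – luminescence of leftover ATP · Evaluation – percent inhibition relative to median high and low control wells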
MC4R barr conf – MC4R beta-arrestin agonists, retest, confirmation, cell-based, luminescence, U2OS. shares compounds with MC4R ag barr. U2OS MC4R beta-arrestin recruitment; scaled DMSO 0%, Melanotan II 100%. activation, % at 8.9 µM. actives 31% (n = 2,400). AID 602192, 2012;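 active means mean activation across replicates above the hit cutoff set in the earlier primary screen, cut at about 8% in these data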
MOR DOR agonist – agonists of MOR-DOR heterodimerization, counter-screen for MC4R biased agonist project, cell-based, luminescence | shares compounds with MC4R ag barr | U2OS PathHunter beta-arrestin, beta-gal luminescence; percent of deltorphin B response, DMSO zero | activation, % at 9.2 µM | actives 5.8% (n = 2,400);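 active means mean activation across replicates exceeds the hit threshold derived in the earlier primary screen, cut at about 18% in these data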
Target sequence (P35372 whole entry, looked up): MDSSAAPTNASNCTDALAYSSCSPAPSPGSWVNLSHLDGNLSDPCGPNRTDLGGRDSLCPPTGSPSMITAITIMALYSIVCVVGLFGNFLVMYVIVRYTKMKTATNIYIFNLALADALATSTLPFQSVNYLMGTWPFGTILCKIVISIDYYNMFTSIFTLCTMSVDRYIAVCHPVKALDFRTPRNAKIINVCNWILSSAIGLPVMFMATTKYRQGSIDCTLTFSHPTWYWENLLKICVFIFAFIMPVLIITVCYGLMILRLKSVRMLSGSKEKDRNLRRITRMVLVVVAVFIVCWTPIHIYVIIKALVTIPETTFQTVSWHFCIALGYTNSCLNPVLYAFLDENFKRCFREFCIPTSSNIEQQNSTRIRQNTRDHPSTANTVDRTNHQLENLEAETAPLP
Target sequence (P41143 whole entry, looked up): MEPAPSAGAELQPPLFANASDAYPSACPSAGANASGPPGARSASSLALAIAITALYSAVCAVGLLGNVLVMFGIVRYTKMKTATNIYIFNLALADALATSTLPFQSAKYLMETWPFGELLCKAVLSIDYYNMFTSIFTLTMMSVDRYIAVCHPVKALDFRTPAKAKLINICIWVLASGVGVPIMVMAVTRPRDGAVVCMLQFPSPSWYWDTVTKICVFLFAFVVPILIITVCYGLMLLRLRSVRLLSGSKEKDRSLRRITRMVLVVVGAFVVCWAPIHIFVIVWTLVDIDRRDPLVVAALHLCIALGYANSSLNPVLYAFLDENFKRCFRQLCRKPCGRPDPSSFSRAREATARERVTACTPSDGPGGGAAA
A number is an active result; 0 = inactive; - = no result shown. Rows were chosen to be rich in hits. Some 2.4% of all compounds tested hit in one or more screens of this group.

SMILES	aDG glyco act	MC4R antagonist	NTR1 ag	H9c2 TAG inh	MC4R ag barr	TbMetRS inhib	MC4R barr conf	MOR DOR agonist
O=C(COc1ccc([N+](=O)[O-])cc1)NNC(=O)Nc1ccc([N+](=O)[O-])cc1	0	0	0	0	0	0	-	-
CCOc1ccc(-n2c(SCC(=O)Nc3ccc(Br)cc3)nc3n[nH]c(C)c3c2=N)cc1	0	0	0	0	17	0	0	0
Cc1ccc2nc(N(CCN(C)C)C(=O)/C=C/c3cccs3)sc2c1	0	0	0	-	16	0	0	0
Cc1cc(C(=O)Nc2sc(C)c(-c3ccc(F)cc3)c2C(N)=O)no1	0	0	0	-	13	0	0	0
CCCCCCCCN1C(=O)[C@H](CC(=O)NCc2ccc(OC)c(OC)c2)C[C@@]2(C(=O)OC)CCCCC=C12	0	-	-	-	-	0	-	-
CC1(C(=O)N2CCCCC2)CCN1C(=O)c1ccccc1CCc1ccccc1 (configuration not stated)	0	0	-	0	0	0	-	-
C=CCC[C@H](Cc1ccc(F)cc1)C(=O)OC[C@H](Cc1c[nH]c2ccccc12)NC(=O)[C@@H](CC=C)CC(=O)N[C@@H](CO)Cc1ccccc1	0	0	0	0	24	0	15	0
CSc1nc2ccc(NC(=O)COc3ccccc3F)cc2s1	0	0	0	0	10	0	0	0
COc1cccc(-c2cnc3c(NC(C)=O)cc(-c4cc(OC)c(OC)c(OC)c4)cn23)c1	0	0	-	0	29	0	21	0
COCOCCn1cc(CN2CCS(=O)(=O)N(Cc3ccc(-c4ccc(Cl)c(Cl)c4)cc3)C(C(C)C)C2=O)nn1 (configuration not stated)	0	0	-	0	0	0	-	-
O=C(Nc1ccc(F)cc1)C(c1cccc(F)c1)N1CCN(c2cccc(C(F)(F)F)n2)CC1 (configuration not stated)	0	-	-	-	-	0	-	-
Cc1cccc(C)c1-n1nnnc1C(c1ccccc1OC(F)(F)F)N1CCN(C/C=C/c2ccccc2)CC1 (configuration not stated)	0	-	-	-	-	0	-	-
CCOc1ccccc1-c1ccc(C(=O)NCc2ccc(Cl)cc2)o1	0	-	-	-	-	0	-	-
Cc1ccc(S(=O)(=O)NCCNc2ccc(Br)c(C)c2)cc1	0	0	0	0	18.2	0	0	0
O=C(COc1ccc(-n2cnnn2)cc1)Nc1cc(Cl)cc(Cl)c1	0	0	0	0	16.6	0	0	0
COc1cc2c(cc1OC)/C(=C/C(=O)OCc1ccccc1)OC2	0	-	-	-	-	0	-	-
CC(=O)Nc1ccc(OCc2cn(CC(=O)c3ccc(O)cc3)nn2)cc1	0	0	-	0	0	0	-	-
COc1ccc(CCNC2=CC(=O)CCC2)cc1OC	0	-	-	-	-	0	-	-
O=C(Cc1ccccc1)Nc1ccc(NC(=O)c2ccccc2)nc1	0	0	0	-	0	0	-	-
Cc1cc(C)nc(NN2C(=O)/C(=C/c3ccc(O)cc3)SC2=S)n1	0	0	0	-	0	0	-	-
O=C(Nc1ccc(S(=O)(=O)Nc2ncccn2)cc1)c1cccnc1	0	0	0	-	0	0	-	-
O=C(Nc1ccccc1)N1CCn2c1nc1ccccc12	0	0	0	0	0	0	-	-
COC(=O)C(C(=O)OC)c1ccccc1CNS(=O)(=O)c1ccc(C)cc1	0	-	-	-	-	0	-	-
Cc1cccc(N2CCN(C(=S)Nc3ccc4nc(N5CCN(C)CC5)cc(C)c4c3)CC2C)c1 (configuration not stated)	0	0	0	0	14	0	0	0
Cc1cc(C(=O)NCC(C)C)c2ccccc2n1	0	0	0	0	0	0	-	-
SMILES	aDG glyco act	MC4R antagonist	NTR1 ag	H9c2 TAG inh	MC4R ag barr	TbMetRS inhib	MC4R barr conf	MOR DOR agonist
CC1CCN(S(=O)(=O)c2ccc(C(=O)OCc3ccc4c(c3)OCO4)cc2)CC1	0	0	0	-	12	0	0	0
CC1CCCCN1S(=O)(=O)c1ccc(S(=O)(=O)N2CCN(c3ccccc3)CC2)cc1 (configuration not stated)	0	0	0	-	9.8	0	15	0
CC1CCCC/C1=N\NC(=S)Nc1ccccc1 (configuration not stated)	0	0	0	0	0	0	-	-
Cc1ccccc1NC(=O)Nc1nc(C(N)c2ccccc2)cs1 (configuration not stated)	0	0	-	0	0	0	-	-
O=C(Nc1ccc2oc(=O)ccc2c1)c1ccc(-c2cccc(Cl)c2)o1	0	0	0	0	20	0	0	0
CC1CCCC(C)N1C(=O)CN1C(=O)NC2(CCCCCC2)C1=O (configuration not stated)	0	0	-	0	0	0	-	-
Cc1ccc(O)c(C(=O)/C=C/c2ccc3c(c2)OCCO3)c1	0	0	0	-	22	0	21	0
CCCCOc1ccc(C(=O)Nc2ccc(SC(F)F)cc2)cc1OC	0	0	0	0	9.9	0	16	0
COc1cc(OC)nc(Nc2nc(C(N)Cc3ccc(C(F)(F)F)cc3)cs2)n1 (configuration not stated)	0	0	-	0	29.2	0	0	0
Cc1ccc(OCC(=O)NNC(=O)C2CCN(c3ncccn3)CC2)cc1	0	0	0	-	0	0	-	-
N#Cc1c(-c2ccco2)cc(C2CC2)nc1SCC(=O)c1ccccc1	0	0	0	-	18	0	0	0
C/C(CC(=O)Nc1cccc(Cl)c1Cl)=N\NC(=O)C(=O)N1CCCC1	0	0	0	-	0	0	-	-
COC(=O)c1ccc(N2CCN(c3ccccc3)CC2)c(N)c1	0	0	0	-	0	0	-	-
O=C(Nc1ccc(F)cc1)C(c1cccc(F)c1)N1CCN(C(=O)c2ccco2)CC1 (configuration not stated)	0	-	-	-	-	0	-	-
Cc1n[nH]c(=S)n1/N=C/c1ccccc1OCc1ccc(Cl)cc1Cl	0	0	0	-	19	0	16	0
CC(=O)c1c(C)[nH]c(C(=O)CSc2ncnc3sc(-c4ccccc4)cc23)c1C	0	0	0	0	25	0	16	0
